Active and inactive are the calls of the source. The rule behind the calls is not given here.
Legend:
[1] = test system: Mus musculus; test: Mouse brain drug concentration after 1 hr of 20 umol/kg subcutaneous administration; assay type: functional, organism-based
Procedure, shortened: (§1)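 Mouse brain homogenates taken 1 h after 20 μmol/kg sc were diluted in methanol containing 2% ascorbic acid and centrifuged. Supernatant was run on a C8 column with isocratic 0.1 M phosphate/50–75% methanol. Detection was electrochemical at 0.6 V. Results are nmol/g, mean ± SD, five mice per group.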

[2] = test system: Mus musculus; test: Ex vivo inhibition of mouse brain lipid autoxidation after 1 hr by 20 umol/kg subcutaneous administration; assay type: functional; conditions: sc
Procedure, shortened: (§2)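 Male CD1 mice (30 g, five per group) were given 20 μmol/kg sc or saline and killed 1 h later. Brains were frozen in liquid N2, stored at -80 °C, then homogenized 1/19 w/v in ice-cold water. Homogenate (10 mg tissue) was incubated in 20 mM KH2PO4 pH 7.3 with 0.14 M KCl (final) at 37 °C for 30 min. Unincubated samples gave basal TBARS.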

[3] = species: Rattus norvegicus; test: In vitro inhibition of lipid autoxidation (TBARS formation) of rat brain homogenate; assay type: functional
Procedure, shortened: (§3)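 Rat brain homogenate was incubated at 37 °C for 30 min, and TBARS formation was measured. The value is the concentration giving 50% inhibition, as mean ± SD with the number of experiments given.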

[4] = Superoxyl radical (O2) scavenging reaction rate constant in competition with nitro-blue tetrazolium of superoxyl radicals formed by xanthine oxidase in the presence of xanthine; assay type: functional
[5] = species: Mus musculus; test: Percentage number of paraparetic mice 1 hr after concussive head injury; assay type: functional
Procedure, shortened: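 Mice were dosed 12 mg/kg sc 30 min before concussive head injury, a blow of measured severity. At 1 h a blinded string test counted mice unable to raise their hind limbs onto a horizontal string as paraparetic. Groups had 20–25 mice and were compared with saline by χ-square.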

[6] = test system: Mus musculus; test: Ex vivo inhibition of mouse brain lipid autoxidation after 1 hr by 20 umol/kg subcutaneous administration; no inhibition; assay type: functional, organism-based; procedure, shortened: as §2
[7] = test system: Mus musculus; test: […] fter 1 hr by 20 umol/kg subcutaneous administration; assay type: functional, organism-based; procedure, shortened: as §1
[8] = species: Rattus norvegicus; test: In vitro lipid autoxidation (TBARS formation) in rat brain homogenate; no inhibition; assay type: functional; procedure, shortened: as §3
[9] = O2 scavenging reaction rate constant for competition with nitro-blue tetrazolium of superoxyl radicals formed by xanthine oxidase in the presence of xanthine;No reaction; assay type: functional
[10] = test system: Mus musculus; test: Ex vivo inhibition of mouse brain lipid autoxidation after 1 hr by 1 umol/kg subcutaneous administration; assay type: functional; conditions: sc

SMILES	inhibition in vivo at 20 µmol/kg [2] [%]	IC50 ([3]; Rattus norvegicus, Brain) [nM]	Rate constant [4] [M⁻¹ s⁻¹]	also measured
Cc1c(C)c2c(c(C)c1O)C(CN1CCN(Cc3ccccc3)CC1)C(C)(C)O2 (stereo not drawn)	24	300	20000	Concentration [1]: 1.6 nM/g
Cc1c(C)c2c(c(C)c1O)C(C(=O)O)C(C)(C)O2 (stereo not drawn)		27000	67000	
Cc1c(C)c2c(c(C)c1O)C(CN1CCN(CCOCCO)CC1)C(C)(C)O2 (stereo not drawn)		1200	85000	Paraparetic mice [5]: 60%; Concentration [1]: 1.2 nM/g; inhibition [6]: inactive
Cc1c(C)c2c(c(C)c1O)C(CN1CCN(CCO)CC1)C(C)(C)O2 (stereo not drawn)	57	500	90000	Paraparetic mice [5]: 40%; Concentration [1]: 6.5 nM/g
CC(=O)OCCN1CCN(CC2c3c(C)c(OC(C)=O)c(C)c(C)c3OC2(C)C)CC1 (stereo not drawn)	35			Concentration [7]: 5.7 nM/g; IC50 [8]: Not Active; Rate constant [9]: inactive
Cc1c(C)c2c(c(C)c1O)C(C(=O)OCCN1CCN(C)CC1)C(C)(C)O2 (stereo not drawn)	10	3900		
Cc1c(C)c2c(c(C)c1O)C(C[N+](C)(C)C)C(C)(C)O2 (stereo not drawn)		3600	49000	
Cc1c(C)c2c(c(C)c1O)C(CN1CCN(C)CC1)C(C)(C)O2 (stereo not drawn)	63	450		Paraparetic mice [5]: 30%; Concentration [1]: 7.5 nM/g; IC50 [3]: 400 nM
Cc1c(C)c2c(c(C)c1O)C(CN1CCCCC1)C(C)(C)O2 (stereo not drawn)		400	90000	inhibition in vivo at 1 µmol/kg [10]: 50%
COC(=O)C1c2c(C)c(O)c(C)c(C)c2OC1(C)C (stereo not drawn)		3200		
Cc1c(C)c2c(c(C)c1O)C(CO)C(C)(C)O2 (stereo not drawn)		2600	140000	
Cc1c(C)c2c(c(C)c1O)CC[C@@](C)(CCC[C@H](C)CCC[C@H](C)CCCC(C)C)O2 [ALPHA-TOCOPHEROL]		14000		
CC(=O)Oc1c(C)c(C)c2c(c1C)C(CN1CCN(C)CC1)C(C)(C)O2 (stereo not drawn)	57			Concentration [7]: 7.2 nM/g; IC50 [8]: Not Active
Cc1c(C)c2c(c(C)c1O)C(C(=O)N1CCN(C)CC1)C(C)(C)O2 (stereo not drawn)		12000	83000	
Cc1c(C)c2c(c(C)c1O)CCC(C)(CC[N+](C)(C)C)O2.Cc1ccc(S(=O)(=O)[O-])cc1 (stereo not drawn)		2000	24000	Paraparetic mice [5]: 40%
Cc1c(C)c2c(c(C)c1O)C(CN(C)C)C(C)(C)O2 (stereo not drawn)		700	150000	inhibition [6]: inactive
Cc1c(C)c2c(c(C)c1O)C(CN1CCN(c3ncccn3)CC1)C(C)(C)O2 (stereo not drawn)	29	400		Concentration [1]: 0.8 nM/g
Cc1c(C)c2c(c(C)c1O)CCC(C)(CCN(C)C)O2 (stereo not drawn)	16	700	27000	
Cc1c(C)c2c(c(C)c1O)C(CNC(C)C)C(C)(C)O2 (stereo not drawn)		1400	330000	inhibition in vivo at 1 µmol/kg [10]: 37%
Cc1c(C)c2c(c(C)c1O)C(C(=O)N1CCN(CCO)CC1)C(C)(C)O2 (stereo not drawn)		19000	43000	

— ChEMBL document CHEMBL1128228, “2,3-Dihydro-1-benzofuran-5-ols as analogues of alpha-tocopherol that inhibit in vitro and ex vivo lipid autoxidation and protect mice against central nervous system trauma” (J Med Chem, 1995)
